Tests used:
Format in all cases: functional
Mus musculus [1] = experiment: Percentage of analgesic efficacy compared to morphine at 8 mg/kg
Outline: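 Analgesic efficacy was measured in the mouse hot-plate test (52.5 °C, paw-licking latency) at the maximal analgesic dose. It is expressed as a percentage of the maximal effect of morphine (8 mg/kg sc), which is taken as 100%.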

Mus musculus [2] = experiment: Percentage of antagonism exerted by reserpine at 2 mg/kg
Mus musculus [3] = experiment: Antinociceptive effect expressed as licking latency determined at 20 mg/kg after 15 minutes of subcutaneous administration in the mouse hotplate test
Outline: (§1)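 Male Swiss albino mice (23-30 g) were placed on a plate held at 52.5 ± 0.1 °C. Fore or hind paw licking was the endpoint. Latency was timed before dosing and at intervals up to 60 min after, with a 45 s cutoff. Mice scoring below 12 or over 18 s in the pretest were excluded. Compounds were given in saline or 1% CMC at 10 mL/kg sc or po.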

Mus musculus [4] = experiment: Antinociceptive effect expressed as licking latency determined at 20 mg/kg after 30 minutes of subcutaneous administration in the mouse hotplate test; outline: as §1
Mus musculus [5] = experiment: Antinociceptive effect expressed as licking latency determined at 20 mg/kg after 45 minutes of subcutaneous administration in the mouse hotplate test; outline: as §1
Mus musculus [6] = experiment: Antinociceptive effect expressed as licking latency determined at 20 mg/kg after 60 minutes of subcutaneous administration in the mouse hotplate test; outline: as §1
Mus musculus [7] = species: Mus musculus; experiment: Antinociceptive effect determined before treatment in the mouse hotplate test; design: unit not given beside the values; outline: as §1
Mus musculus [8] = experiment: Maximal analgesic dose required to cause antinociceptive effect in the mouse hot plate method by subcutaneous administration
Mus musculus [9] = experiment: Minimal nontoxic dose in the mouse hot plate method by subcutaneous administration
Mus musculus [10] = experiment: Antinociceptive effect expressed as licking latency determined at 8 mg/kg after 15 minutes of subcutaneous administration in the mouse hotplate test
Outline: (§2)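 Male Swiss albino mice (23-30 g), acclimatised 24 h at 23 ± 1 °C. Dosed sc in 10 mL kg⁻¹ of saline, 1% carboxymethylcellulose, or saline + DMSO 2:1 vehicle. Placed on a 52.5 ± 0.1 °C hot plate, timed to fore or hind paw licking. Pretest latency had to be 12–18 s. Cutoff was 45 s. Latency was read before dosing and at 15, 30, 45 and 60 min after.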

Mus musculus [11] = experiment: Antinociceptive effect expressed as licking latency determined at 8 mg/kg after 30 minutes of subcutaneous administration in the mouse hotplate test; outline: as §2
Mus musculus [12] = experiment: Antinociceptive effect expressed as licking latency determined at 8 mg/kg after 45 minutes of subcutaneous administration in the mouse hotplate test; outline: as §2
Mus musculus [13] = experiment: Antinociceptive effect expressed as licking latency determined at 8 mg/kg after 60 minutes of subcutaneous administration in the mouse hotplate test; outline: as §2
Mus musculus [14] = experiment: Antinociceptive effect expressed as licking latency determined at 6 mg/kg after 15 minutes of subcutaneous administration in the mouse hotplate test; outline: as §1
Mus musculus [15] = experiment: Antinociceptive effect expressed as licking latency determined at 6 mg/kg after 30 minutes of subcutaneous administration in the mouse hotplate test; outline: as §1
Mus musculus [16] = experiment: Antinociceptive effect expressed as licking latency determined at 6 mg/kg after 45 minutes of subcutaneous administration in the mouse hotplate test; outline: as §1
Mus musculus [17] = experiment: Antinociceptive effect expressed as licking latency determined at 6 mg/kg after 60 minutes of subcutaneous administration in the mouse hotplate test; outline: as §1
Mus musculus [18] = experiment: Antinociceptive effect expressed as licking latency determined at 3 mg/kg after 15 minutes of subcutaneous administration in the mouse hotplate test; outline: as §1
Mus musculus [19] = experiment: Antinociceptive effect expressed as licking latency determined at 3 mg/kg after 30 minutes of subcutaneous administration in the mouse hotplate test; outline: as §1
Mus musculus [20] = experiment: Antinociceptive effect expressed as licking latency determined at 3 mg/kg after 45 minutes of subcutaneous administration in the mouse hotplate test; outline: as §1
Mus musculus [21] = experiment: Antinociceptive effect expressed as licking latency determined at 3 mg/kg after 60 minutes of subcutaneous administration in the mouse hotplate test; outline: as §1
Mus musculus [22] = experiment: Antinociceptive effect expressed as licking latency determined at 10 mg/kg after 60 minutes of oral administration in the mouse hotplate test; outline: as §1
Mus musculus [23] = experiment: Antinociceptive effect expressed as licking latency determined at 10 mg/kg after 15 minutes of oral administration in the mouse hotplate test; outline: as §1
Mus musculus [24] = experiment: Antinociceptive effect expressed as licking latency determined at 10 mg/kg after 30 minutes of oral administration in the mouse hotplate test; outline: as §1
Mus musculus [25] = experiment: Antinociceptive effect expressed as licking latency determined at 10 mg/kg after 45 minutes of oral administration in the mouse hotplate test; outline: as §1
Mus musculus [26] = experiment: Maximal analgesic dose required to cause antinociceptive effect in the mouse hot plate method by oral administration
Mus musculus [27] = experiment: Antinociceptive effect expressed as licking latency determined at 1 mg/kg after 15 minutes of subcutaneous administration in the mouse hotplate test; outline: as §1
Mus musculus [28] = experiment: Antinociceptive effect expressed as licking latency determined at 1 mg/kg after 30 minutes of subcutaneous administration in the mouse hotplate test; outline: as §1
Mus musculus [29] = experiment: Antinociceptive effect expressed as licking latency determined at 1 mg/kg after 45 minutes of subcutaneous administration in the mouse hotplate test; outline: as §1
Mus musculus [30] = experiment: Antinociceptive effect expressed as licking latency determined at 1 mg/kg after 60 minutes of subcutaneous administration in the mouse hotplate test; outline: as §1

Structure (SMILES)	Analgesic effect (Mus musculus [1]) [%]	Antagonism (Mus musculus [2]) [%]	Licking latency (Mus musculus [3])	Licking latency (Mus musculus [4])	Licking latency (Mus musculus [5])	Licking latency (Mus musculus [6])	Activity (Mus musculus [7])	MAD (Mus musculus [8]) [mg/kg]	MNTD (Mus musculus [9]) [mg/kg]	further results
Cc1noc2c(-c3ccccc3)nn(CCCN3CCN(c4cccc(Cl)c4)CC3)c(=O)c12	104	100	19.6	34.5	31.2	29.3	14.6	0.3	60	–
CCOC(=O)c1nn(CCCN2CCN(c3cccc(Cl)c3)CC2)c(=O)c2noc(C)c12	71	0	22.2	23.8	23.2	17.8	16	10	40	–
CN1CC[C@]23c4c5ccc(O)c4O[C@H]2[C@@H](O)C=C[C@H]3[C@H]1C5 [MORPHINE]	100	0	–	–	–	–	14.6	0.2	30	Licking latency (Mus musculus [10]): 24.5; Licking latency (Mus musculus [11]): 28.7; Licking latency (Mus musculus [12]): 26.4; Licking latency (Mus musculus [13]): 23.8
Cc1nn(CCCN2CCN(c3cccc(Cl)c3)CC2)c(=O)c(N)c1C(C)O (configuration not stated)	101	100	–	–	–	–	14.5	0.3	40	Licking latency (Mus musculus [14]): 22.4; Licking latency (Mus musculus [15]): 33.7; Licking latency (Mus musculus [16]): 29.3; Licking latency (Mus musculus [17]): 23.3
CC(=O)c1c(C)nn(CCCN2CCN(c3cccc(Cl)c3)CC2)c(=O)c1N	100	0	–	–	–	–	15.5	0.1	20	Licking latency (Mus musculus [18]): 23.7; Licking latency (Mus musculus [19]): 33.2; Licking latency (Mus musculus [20]): 34.3; Licking latency (Mus musculus [21]): 32.7
Cc1nn(CCCN2CCN(c3cccc(Cl)c3)CC2)c(=O)c2noc(C)c12	72	92	18	24	22.6	17.6	16.6	10	40	–
Cc1onc2c(=O)n(CCCN3CCN(c4cccc(Cl)c4)CC3)nc(-c3ccccc3)c12	75	94	–	–	–	–	15.1	–	50	Licking latency (Mus musculus [22]): 16.6; Licking latency (Mus musculus [23]): 20.8; Licking latency (Mus musculus [24]): 25.1; Licking latency (Mus musculus [25]): 19.1; MAD (Mus musculus [26]): 1 mg/kg
C=Cc1c(C)nn(CCCN2CCN(c3cccc(Cl)c3)CC2)c(=O)c1N	100	61	–	–	–	–	14.2	0.1	20	Licking latency (Mus musculus [27]): 21.3; Licking latency (Mus musculus [28]): 33.5; Licking latency (Mus musculus [29]): 28.2; Licking latency (Mus musculus [30]): 22.6

Reference: ChEMBL document CHEMBL1136719, “[(3-Chlorophenyl)piperazinylpropyl]pyridazinones and analogues as potent antinociceptive agents” (2003)
